The target in data set [1] is T1, MAGL (Rattus norvegicus, UniProt Q8R431).
T1 sequence (Q8R431 1-303): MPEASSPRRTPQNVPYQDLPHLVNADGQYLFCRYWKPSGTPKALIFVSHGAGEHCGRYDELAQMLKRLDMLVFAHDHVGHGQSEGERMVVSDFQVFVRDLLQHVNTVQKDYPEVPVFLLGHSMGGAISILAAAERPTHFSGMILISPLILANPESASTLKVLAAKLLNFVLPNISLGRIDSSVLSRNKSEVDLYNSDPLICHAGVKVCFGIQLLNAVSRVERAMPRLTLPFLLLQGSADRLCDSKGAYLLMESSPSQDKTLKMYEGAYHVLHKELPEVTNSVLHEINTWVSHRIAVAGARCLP
As to the kind of experiment: Ex vivo brain uptake and pharmacological blocking in rats. Also on record: species or system rat (male Sprague-Dawley). The method in brief: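 Restrained conscious male Sprague-Dawley rats (330–370 g, n = 4/group) received 28–34 MBq of tracer (208 GBq/μmol) in 0.3 mL 5% Tween80 buffered saline via warm-water-dilated tail vein. They were decapitated at 2 and 40 min. The blocking group was pretreated with unlabeled inhibitor (2 mg/kg ip, 5% DMSO/5% Tween80 saline) and killed at 40 min. Cortex, cerebellum, hypothalamus and rest of brain were weighed and gamma-counted, decay-corrected against dose standards. Injected dose was corrected for tail residue.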

Data set [2] has as its target T2, MAGL (Mus musculus, UniProt O35678).
T2 sequence (O35678 1-303): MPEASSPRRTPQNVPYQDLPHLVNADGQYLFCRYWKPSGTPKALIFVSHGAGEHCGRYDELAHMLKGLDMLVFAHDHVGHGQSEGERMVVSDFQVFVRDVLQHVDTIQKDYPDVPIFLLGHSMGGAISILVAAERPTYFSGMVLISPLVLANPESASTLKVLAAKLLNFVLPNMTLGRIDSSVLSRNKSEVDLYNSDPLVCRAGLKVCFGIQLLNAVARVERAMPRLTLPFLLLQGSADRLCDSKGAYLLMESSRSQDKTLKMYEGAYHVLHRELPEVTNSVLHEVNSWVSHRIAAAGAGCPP
As to the kind of experiment: Ex vivo whole brain uptake and pharmacological blocking in mice. Details: species or system mouse (male C57BL/6). The note with it: for whole brain uptake: conscious mice, iv tail vein, 2 and 40 min post injection. In a few lines: (§1)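 They were killed at 2 and 40 min. The blocking group got matching unlabeled inhibitor (2.0 mg/kg ip, 5% DMSO/5% Tween80 saline) 30 min before and was killed at 40 min. Trunk blood and whole brain were weighed and gamma-counted, decay-corrected to injection. Results given as SUV, mean ± SD, Student t-test.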

Data set [3] relates to MAGL. As to the kind of experiment: Ex vivo blood radioactivity retention and pharmacological blocking in mice. Details: species or system mouse (male C57BL/6). In a few lines: as §1
A further data set relates to hMAGL. The following applies: read-out: hMAGL IC50; human enzyme; cited from earlier work.
The subject of a further data set is hFAAH. The note with it: read-out: hFAAH IC50; human enzyme; cited from earlier work.

The IC50 is the concentration that gives 50% inhibition.

In the case of `O=[11C](OC(C(F)(F)F)C(F)(F)F)N1CCC(C(O)(c2ccc3c(c2)OCO3)c2ccc3c(c2)OCO3)CC1` [[^11C]7], the brain radioactivity uptake on MAGL [1] (conscious rats, iv tail vein, 2 and 40 min post injection, brain regions) is 0.44–0.71 SUV. The “blocking of brain uptake by pretreatment with unlabeled inhibitor” value at MAGL [1] (rats, unlabeled 7 2 mg/kg ip before radiotracer, 40 min post injection) was “not blocked by pretreatment with unlabeled 7”. For the same compound, the whole brain uptake on MAGL [2] is on record as 0.34–0.67 SUV. Also, on MAGL [2] (mice, unlabeled inhibitor 2 mg/kg ip 30 min before radiotracer, 40 min post injection), the “attenuation of brain uptake by pretreatment with unlabeled compound” value is given as “not significantly attenuated”.
On to `O=[11C](N1CCC(C(c2ccc3c(c2)OCO3)c2ccc3c(c2)OCO3)CC1)n1cncn1` [[^11C]18], for which, at MAGL [2], the whole brain uptake is on record as 0.65–0.82 SUV. Moreover, the “reduction of brain retention in blocked group” value at MAGL [2] (mice, unlabeled inhibitor 2 mg/kg ip 30 min before radiotracer, 40 min post injection, p < 0.05) is 42%. In addition, at MAGL [2] (mouse brain, estimated from 42% reduction in blocked group), the “specific to non-specific binding ratio” value is 0.71. For the same compound, the retention in blood with MAGL [3] (iv tail vein, 2 and 40 min post injection) was 1.1–1.5 SUV. Also, the “reduction of blood binding upon pharmacological blockade” value with MAGL [3] (unlabeled inhibitor 2 mg/kg ip 30 min before radiotracer, 40 min post injection) is recorded as 71%.
Take `O=C(OC(C(F)(F)F)C(F)(F)F)N1CCC(C(O)(c2ccc3c(c2)OCO3)c2ccc3c(c2)OCO3)CC1` [compound 7]: the IC50 with hMAGL is 5.9 nM; with hFAAH it was > 50000 nM.
Turning to `O=C(N1CCN(C(c2ccccc2)c2ccccc2)CC1)n1nnc2ccccc21` [compound 12], in the data set on hFAAH, the IC50 was 562 nM.
With `O=C(N1CCC(C(c2ccc3c(c2)OCO3)c2ccc3c(c2)OCO3)CC1)n1cncn1` [compound 18], the IC50 with hMAGL was 0.36 nM; in the data set on hFAAH, 4800 nM.

The values are drawn from article PMC4104214 (Nuclear medicine and biology, 2014).
